Measurements reported in ChEMBL document CHEMBL3797186, “Single Residue Substitutions That Confer Voltage-Gated Sodium Ion Channel Subtype Selectivity in the NaV1.7 Inhibitory Peptide GpTx-1” (J Med Chem, 2016).
Positions of bridges follow the written chain, without caps; N, C: chain ends. Residues, ends and D or L forms follow the SMILES beside them.

Each compound was assayed against Sodium channel protein type 5 subunit alpha (Homo sapiens, UniProt Q14524) (assay: Inhibition of human Nav1.5 expressed in HEK293 cells assessed as inward peak current by ion-works quattro patch clamp electrophysiology method).
Sequence of Sodium channel protein type 5 subunit alpha (Q14524 whole entry): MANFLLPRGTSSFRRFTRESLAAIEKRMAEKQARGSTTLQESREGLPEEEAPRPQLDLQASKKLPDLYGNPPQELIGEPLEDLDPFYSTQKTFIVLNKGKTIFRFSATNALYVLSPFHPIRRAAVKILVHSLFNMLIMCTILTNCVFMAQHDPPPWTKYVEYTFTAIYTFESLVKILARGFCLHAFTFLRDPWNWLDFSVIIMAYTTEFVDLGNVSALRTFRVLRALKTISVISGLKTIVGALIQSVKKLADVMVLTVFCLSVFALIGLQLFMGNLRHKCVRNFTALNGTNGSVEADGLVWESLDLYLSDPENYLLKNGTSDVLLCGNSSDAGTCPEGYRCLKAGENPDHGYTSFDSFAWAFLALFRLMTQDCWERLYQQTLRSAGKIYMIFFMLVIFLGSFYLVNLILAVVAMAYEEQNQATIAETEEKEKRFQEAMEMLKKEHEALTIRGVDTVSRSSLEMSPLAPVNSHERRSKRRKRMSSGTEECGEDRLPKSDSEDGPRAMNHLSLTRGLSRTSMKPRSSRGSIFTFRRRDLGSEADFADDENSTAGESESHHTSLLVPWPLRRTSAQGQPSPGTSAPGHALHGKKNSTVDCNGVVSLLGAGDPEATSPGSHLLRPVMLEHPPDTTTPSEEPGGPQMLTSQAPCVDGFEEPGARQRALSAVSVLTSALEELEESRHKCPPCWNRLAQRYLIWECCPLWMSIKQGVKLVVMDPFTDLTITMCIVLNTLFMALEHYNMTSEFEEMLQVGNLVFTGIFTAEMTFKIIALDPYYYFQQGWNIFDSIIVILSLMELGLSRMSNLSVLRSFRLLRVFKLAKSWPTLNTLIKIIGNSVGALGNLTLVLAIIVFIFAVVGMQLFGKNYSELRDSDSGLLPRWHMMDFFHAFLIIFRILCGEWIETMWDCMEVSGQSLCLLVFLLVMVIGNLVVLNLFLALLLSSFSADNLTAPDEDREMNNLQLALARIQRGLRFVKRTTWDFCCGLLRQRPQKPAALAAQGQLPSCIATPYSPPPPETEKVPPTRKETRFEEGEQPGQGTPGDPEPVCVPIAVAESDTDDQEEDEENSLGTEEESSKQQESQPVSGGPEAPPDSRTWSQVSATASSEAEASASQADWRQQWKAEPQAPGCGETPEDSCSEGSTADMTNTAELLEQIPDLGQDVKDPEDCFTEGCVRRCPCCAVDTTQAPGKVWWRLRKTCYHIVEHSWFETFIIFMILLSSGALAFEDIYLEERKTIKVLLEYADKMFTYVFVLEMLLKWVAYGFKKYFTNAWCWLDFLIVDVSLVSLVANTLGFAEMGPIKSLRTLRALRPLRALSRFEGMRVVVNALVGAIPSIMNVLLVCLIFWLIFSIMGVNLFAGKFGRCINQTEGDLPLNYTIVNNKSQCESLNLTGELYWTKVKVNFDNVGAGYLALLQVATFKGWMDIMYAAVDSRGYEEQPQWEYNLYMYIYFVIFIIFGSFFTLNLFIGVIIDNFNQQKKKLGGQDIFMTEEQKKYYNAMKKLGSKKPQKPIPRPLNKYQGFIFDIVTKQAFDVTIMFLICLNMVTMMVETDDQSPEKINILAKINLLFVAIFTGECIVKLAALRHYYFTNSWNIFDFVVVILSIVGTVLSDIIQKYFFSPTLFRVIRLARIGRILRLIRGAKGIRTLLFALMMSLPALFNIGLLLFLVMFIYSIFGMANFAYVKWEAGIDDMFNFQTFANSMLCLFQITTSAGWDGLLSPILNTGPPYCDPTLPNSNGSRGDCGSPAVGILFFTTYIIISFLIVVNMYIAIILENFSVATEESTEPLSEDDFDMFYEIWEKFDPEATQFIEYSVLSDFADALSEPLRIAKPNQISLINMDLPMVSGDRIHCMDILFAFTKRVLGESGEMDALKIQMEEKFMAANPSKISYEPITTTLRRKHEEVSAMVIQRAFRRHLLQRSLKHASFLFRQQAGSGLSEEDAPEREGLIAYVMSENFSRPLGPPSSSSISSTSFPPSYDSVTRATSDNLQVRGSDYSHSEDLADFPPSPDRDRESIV
Type: cell-based
In short: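 Stable HEK293 line expressing human NaV1.5, recorded by population patch clamp on the IonWorks Quattro.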

SMILES	IC50
CC[C@H](C)[C@@H]1NC(=O)[C@@H]2CSSC[C@@H]3NC(=O)[C@H](C(C)C)NC(=O)[C@H](CC(C)C)NC(=O)[C@H](CC(N)=O)NC(=O)[C@@H]4CCCN4C(=O)[C@H](CCCNC(=N)N)NC(=O)[C@H](CSSC[C@H](NC(=O)[C@@H](N)CC(=O)O)C(=O)N[C@@H](CC(C)C)C(=O)NCC(=O)N[C@@H](Cc4ccccc4)C(=O)N[C@@H](CCSC)C(=O)N[C@@H](CCCNC(=N)N)C(=O)N[C@@H](CCCCN)C(=O)N2)NC(=O)[C@H](CSSC[C@@H](C(=O)N[C@@H](CCCCN)C(=O)N[C@@H](Cc2ccc(O)cc2)C(=O)N[C@@H](CCCNC(=N)N)C(=O)N[C@@H](Cc2ccccc2)C(N)=O)NC(=O)[C@H](Cc2c[nH]c4ccccc24)NC(=O)[C@H](CCCCN)NC(=O)[C@H](Cc2cnc[nH]2)NC(=O)[C@H]([C@@H](C)O)NC(=O)[C@H](CCCNC(=N)N)NC(=O)[C@H](CO)NC3=O)NC(=O)[C@H](CCCCN)NC(=O)[C@H](CC(=O)O)NC(=O)[C@H](CC(N)=O)NC(=O)[C@H](CC(=O)O)NC(=O)[C@@H]2CCCN2C1=O (H-DCLGFMRKCIPDNDKCCRPNLVCSRTHKWCKYRF-NH2; disulfide 2-17, 9-23, 16-30)	> 5 µM
CC[C@H](C)[C@@H]1NC(=O)[C@@H]2CSSC[C@@H]3NC(=O)[C@H](C(C)C)NC(=O)[C@H](CC(C)C)NC(=O)[C@H](CC(N)=O)NC(=O)[C@@H]4CCCN4C(=O)[C@H](CCCNC(=N)N)NC(=O)[C@H](CSSC[C@H](NC(=O)[C@@H](N)CC(=O)O)C(=O)N[C@@H](CC(C)C)C(=O)NCC(=O)N[C@@H](Cc4ccccc4)C(=O)N[C@@H](CCSC)C(=O)N[C@@H](CCCNC(=N)N)C(=O)N[C@@H](CCCCN)C(=O)N2)NC(=O)[C@H](CSSC[C@@H](C(=O)N[C@@H](CCCCN)C(=O)N[C@@H](Cc2ccc(O)cc2)C(=O)N[C@@H](CCC(=O)O)C(=O)N[C@@H](Cc2ccccc2)C(N)=O)NC(=O)[C@H](Cc2c[nH]c4ccccc24)NC(=O)[C@H](CCCCN)NC(=O)[C@H](Cc2cnc[nH]2)NC(=O)[C@H]([C@@H](C)O)NC(=O)[C@H](CCCNC(=N)N)NC(=O)[C@H](CO)NC3=O)NC(=O)[C@H](CCCCN)NC(=O)[C@H](CC(=O)O)NC(=O)[C@H](CC(N)=O)NC(=O)[C@H](CC(=O)O)NC(=O)[C@@H]2CCCN2C1=O (H-DCLGFMRKCIPDNDKCCRPNLVCSRTHKWCKYEF-NH2; disulfide 2-17, 9-23, 16-30)	> 5 µM
CC[C@H](C)[C@@H]1NC(=O)[C@@H]2CSSC[C@@H]3NC(=O)[C@H](C(C)C)NC(=O)[C@H](CC(C)C)NC(=O)[C@H](CC(N)=O)NC(=O)[C@@H]4CCCN4C(=O)[C@H](CCCNC(=N)N)NC(=O)[C@H](CSSC[C@H](NC(=O)[C@@H](N)CC(=O)O)C(=O)N[C@@H](CC(C)C)C(=O)N[C@@H](CCC(=O)O)C(=O)N[C@@H](Cc4ccccc4)C(=O)N[C@@H](CCSC)C(=O)N[C@@H](CCCNC(=N)N)C(=O)N[C@@H](CCCCN)C(=O)N2)NC(=O)[C@H](CSSC[C@@H](C(=O)N[C@@H](CCCCN)C(=O)N[C@@H](Cc2ccc(O)cc2)C(=O)N[C@H](C(=O)N[C@@H](Cc2ccccc2)C(N)=O)C(C)C)NC(=O)[C@H](Cc2c[nH]c4ccccc24)NC(=O)[C@H](CCCCN)NC(=O)[C@H](Cc2cnc[nH]2)NC(=O)[C@H]([C@@H](C)O)NC(=O)[C@H](CCCNC(=N)N)NC(=O)[C@H](CO)NC3=O)NC(=O)[C@H](CCCCN)NC(=O)[C@H](CC(=O)O)NC(=O)[C@H](CC(N)=O)NC(=O)[C@H](CC(=O)O)NC(=O)[C@@H]2CCCN2C1=O (H-DCLEFMRKCIPDNDKCCRPNLVCSRTHKWCKYVF-NH2; disulfide 2-17, 9-23, 16-30)	> 5 µM
CC[C@H](C)[C@@H]1NC(=O)[C@@H]2CSSC[C@@H]3NC(=O)[C@H](C(C)C)NC(=O)[C@H](CC(C)C)NC(=O)[C@H](CC(N)=O)NC(=O)[C@@H]4CCCN4C(=O)[C@H](CCCNC(=N)N)NC(=O)[C@H](CSSC[C@H](NC(=O)[C@@H](N)CCCNC(=N)N)C(=O)N[C@@H](CC(C)C)C(=O)NCC(=O)N[C@@H](Cc4ccccc4)C(=O)N[C@@H](CCSC)C(=O)N[C@@H](CCCNC(=N)N)C(=O)N[C@@H](CCCCN)C(=O)N2)NC(=O)[C@H](CSSC[C@@H](C(=O)N[C@@H](CCCCN)C(=O)N[C@@H](Cc2ccc(O)cc2)C(=O)N[C@H](C(=O)N[C@@H](Cc2ccccc2)C(N)=O)C(C)C)NC(=O)[C@H](Cc2c[nH]c4ccccc24)NC(=O)[C@H](CCCCN)NC(=O)[C@H](Cc2cnc[nH]2)NC(=O)[C@H]([C@@H](C)O)NC(=O)[C@H](CCCNC(=N)N)NC(=O)[C@H](CO)NC3=O)NC(=O)[C@H](CCCCN)NC(=O)[C@H](CC(=O)O)NC(=O)[C@H](CC(N)=O)NC(=O)[C@H](CC(=O)O)NC(=O)[C@@H]2CCCN2C1=O (H-RCLGFMRKCIPDNDKCCRPNLVCSRTHKWCKYVF-NH2; disulfide 2-17, 9-23, 16-30)	> 5 µM
CC[C@H](C)[C@@H]1NC(=O)[C@@H]2CSSC[C@@H]3NC(=O)[C@H](C(C)C)NC(=O)[C@H](CC(C)C)NC(=O)[C@H](CC(N)=O)NC(=O)[C@@H]4CCCN4C(=O)[C@H](CCCNC(=N)N)NC(=O)[C@H](CSSC[C@H](NC(=O)[C@@H](N)CC(=O)O)C(=O)N[C@@H](CC(C)C)C(=O)NCC(=O)N[C@@H](Cc4ccccc4)C(=O)N[C@@H](CCSC)C(=O)N[C@@H](CCCNC(=N)N)C(=O)N[C@@H](CCCCN)C(=O)N2)NC(=O)[C@H](CSSC[C@@H](C(=O)N[C@@H](CCCCN)C(=O)N[C@@H](Cc2ccc(O)cc2)C(=O)N[C@H](C(=O)N[C@@H](Cc2ccccc2)C(N)=O)C(C)C)NC(=O)[C@H](Cc2c[nH]c4ccccc24)NC(=O)[C@H](CCCCN)NC(=O)[C@H](Cc2cnc[nH]2)NC(=O)[C@H]([C@@H](C)O)NC(=O)[C@H](CCCCN)NC(=O)[C@H](CO)NC3=O)NC(=O)[C@H](CCCCN)NC(=O)[C@H](CC(=O)O)NC(=O)[C@H](CC(N)=O)NC(=O)[C@H](CC(=O)O)NC(=O)[C@@H]2CCCN2C1=O (H-DCLGFMRKCIPDNDKCCRPNLVCSKTHKWCKYVF-NH2; disulfide 2-17, 9-23, 16-30)	> 5 µM
CC[C@H](C)[C@@H]1NC(=O)[C@@H]2CSSC[C@@H]3NC(=O)[C@H](C(C)C)NC(=O)[C@H](CC(C)C)NC(=O)[C@H](CC(N)=O)NC(=O)[C@@H]4CCCN4C(=O)[C@H](CCCNC(=N)N)NC(=O)[C@H](CSSC[C@H](NC(=O)[C@@H](N)CC(=O)O)C(=O)N[C@@H](CC(C)C)C(=O)NCC(=O)N[C@@H](Cc4ccccc4)C(=O)N[C@@H](CCSC)C(=O)N[C@@H](CCCNC(=N)N)C(=O)N[C@@H](CCCCN)C(=O)N2)NC(=O)[C@H](CSSC[C@@H](C(=O)N[C@@H](CCCCN)C(=O)N[C@@H](Cc2ccc(O)cc2)C(=O)N[C@@H](Cc2c[nH]c4ccccc24)C(=O)N[C@@H](Cc2ccccc2)C(N)=O)NC(=O)[C@H](Cc2c[nH]c4ccccc24)NC(=O)[C@H](CCCCN)NC(=O)[C@H](Cc2c[nH]cn2)NC(=O)[C@H]([C@@H](C)O)NC(=O)[C@H](CCCNC(=N)N)NC(=O)[C@H](CO)NC3=O)NC(=O)[C@H](CCCCN)NC(=O)[C@H](CC(=O)O)NC(=O)[C@H](CC(N)=O)NC(=O)[C@H](CC(=O)O)NC(=O)[C@@H]2CCCN2C1=O (H-DCLGFMRKCIPDNDKCCRPNLVCSRTHKWCKYWF-NH2; disulfide 2-17, 9-23, 16-30)	> 5 µM
CC[C@H](C)[C@@H]1NC(=O)[C@@H]2CSSC[C@@H]3NC(=O)[C@H](C(C)C)NC(=O)[C@H](CC(C)C)NC(=O)[C@H](CC(N)=O)NC(=O)[C@@H]4CCCN4C(=O)[C@H](CCCNC(=N)N)NC(=O)[C@H](CSSC[C@H](NC(=O)[C@@H](N)CC(=O)O)C(=O)N[C@@H](CCCNC(=N)N)C(=O)NCC(=O)N[C@@H](Cc4ccccc4)C(=O)N[C@@H](CCSC)C(=O)N[C@@H](CCCNC(=N)N)C(=O)N[C@@H](CCCCN)C(=O)N2)NC(=O)[C@H](CSSC[C@@H](C(=O)N[C@@H](CCCCN)C(=O)N[C@@H](Cc2ccc(O)cc2)C(=O)N[C@H](C(=O)N[C@@H](Cc2ccccc2)C(N)=O)C(C)C)NC(=O)[C@H](Cc2c[nH]c4ccccc24)NC(=O)[C@H](CCCCN)NC(=O)[C@H](Cc2cnc[nH]2)NC(=O)[C@H]([C@@H](C)O)NC(=O)[C@H](CCCNC(=N)N)NC(=O)[C@H](CO)NC3=O)NC(=O)[C@H](CCCCN)NC(=O)[C@H](CC(=O)O)NC(=O)[C@H](CC(N)=O)NC(=O)[C@H](CC(=O)O)NC(=O)[C@@H]2CCCN2C1=O (H-DCRGFMRKCIPDNDKCCRPNLVCSRTHKWCKYVF-NH2; disulfide 2-17, 9-23, 16-30)	> 5 µM
CSCC[C@@H]1NC(=O)[C@H](Cc2ccccc2)NC(=O)CNC(=O)[C@H](CC(C)C)NC(=O)[C@@H](NC(=O)[C@@H](N)CC(=O)O)CSSC[C@@H]2NC(=O)[C@@H]3CSSC[C@@H](C(=O)N[C@@H](CCCCN)C(=O)N[C@@H](Cc4ccc(O)cc4)C(=O)N[C@H](C(=O)N[C@@H](Cc4ccccc4)C(N)=O)C(C)C)NC(=O)[C@H](Cc4c[nH]c5ccccc45)NC(=O)[C@H](CCCCN)NC(=O)[C@H](Cc4cnc[nH]4)NC(=O)[C@H]([C@@H](C)O)NC(=O)[C@H](CCCNC(=N)N)NC(=O)[C@H](CO)NC(=O)[C@H](CSSC[C@H](NC(=O)[C@H](CCCCN)NC(=O)[C@H](CCCNC(=N)N)NC1=O)C(=O)N[C@@H](Cc1cnc[nH]1)C(=O)N1CCC[C@H]1C(=O)N[C@@H](CC(=O)O)C(=O)N[C@@H](CC(N)=O)C(=O)N[C@@H](CC(=O)O)C(=O)N[C@@H](CCCCN)C(=O)N3)NC(=O)[C@H](C(C)C)NC(=O)[C@H](CC(C)C)NC(=O)[C@H](CC(N)=O)NC(=O)[C@@H]1CCCN1C(=O)[C@H](CCCNC(=N)N)NC2=O (H-DCLGFMRKCHPDNDKCCRPNLVCSRTHKWCKYVF-NH2; disulfide 2-17, 9-23, 16-30)	> 5 µM
